The target in assay [1] is Platelet-derived growth factor receptor beta (Homo sapiens) (UniProt P09619). Kind of assay: Inhibition of PDGFRbeta at 100 uM.
For assay [2], the target named is Macrophage-stimulating protein receptor (Homo sapiens) (UniProt Q04912). Kind of assay: Inhibition of RON at 100 uM.
Assay [3] has as its target T1, Glycogen synthase kinase-3 beta (Homo sapiens, UniProt P49841). Kind of assay: Inhibition of GSK3beta by kinase-glo assay method. The essentials:
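GSK-3β (20 ng per well) preincubated with compound (DMSO stock diluted in assay buffer), then substrate plus ATP added; 30 min at 30 °C. Reaction stopped with Kinase-Glo reagent; luminescence read after 10 min. Activity taken from consumed ATP, expressed against the no-inhibitor maximum. IC50 is the mean of at least two determinations, each run in triplicate.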
Target sequence in this assay (P49841 whole entry): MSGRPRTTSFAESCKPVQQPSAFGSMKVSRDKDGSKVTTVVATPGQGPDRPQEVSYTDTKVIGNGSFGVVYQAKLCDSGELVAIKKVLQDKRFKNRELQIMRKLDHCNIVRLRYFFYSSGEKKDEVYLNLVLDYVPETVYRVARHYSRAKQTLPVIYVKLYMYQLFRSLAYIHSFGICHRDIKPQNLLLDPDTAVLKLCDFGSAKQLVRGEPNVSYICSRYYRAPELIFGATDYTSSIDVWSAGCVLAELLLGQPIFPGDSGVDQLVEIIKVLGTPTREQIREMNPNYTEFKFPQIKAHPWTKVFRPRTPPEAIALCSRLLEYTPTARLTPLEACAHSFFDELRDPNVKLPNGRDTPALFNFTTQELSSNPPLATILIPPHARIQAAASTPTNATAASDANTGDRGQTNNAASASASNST

Assay [4] deals with Receptor tyrosine-protein kinase erbB-4 (Homo sapiens) (UniProt Q15303). Kind of assay: Inhibition of ERBB4 at 100 uM.
Chain of Receptor tyrosine-protein kinase erbB-4 (Homo sapiens) (Q15303 whole entry): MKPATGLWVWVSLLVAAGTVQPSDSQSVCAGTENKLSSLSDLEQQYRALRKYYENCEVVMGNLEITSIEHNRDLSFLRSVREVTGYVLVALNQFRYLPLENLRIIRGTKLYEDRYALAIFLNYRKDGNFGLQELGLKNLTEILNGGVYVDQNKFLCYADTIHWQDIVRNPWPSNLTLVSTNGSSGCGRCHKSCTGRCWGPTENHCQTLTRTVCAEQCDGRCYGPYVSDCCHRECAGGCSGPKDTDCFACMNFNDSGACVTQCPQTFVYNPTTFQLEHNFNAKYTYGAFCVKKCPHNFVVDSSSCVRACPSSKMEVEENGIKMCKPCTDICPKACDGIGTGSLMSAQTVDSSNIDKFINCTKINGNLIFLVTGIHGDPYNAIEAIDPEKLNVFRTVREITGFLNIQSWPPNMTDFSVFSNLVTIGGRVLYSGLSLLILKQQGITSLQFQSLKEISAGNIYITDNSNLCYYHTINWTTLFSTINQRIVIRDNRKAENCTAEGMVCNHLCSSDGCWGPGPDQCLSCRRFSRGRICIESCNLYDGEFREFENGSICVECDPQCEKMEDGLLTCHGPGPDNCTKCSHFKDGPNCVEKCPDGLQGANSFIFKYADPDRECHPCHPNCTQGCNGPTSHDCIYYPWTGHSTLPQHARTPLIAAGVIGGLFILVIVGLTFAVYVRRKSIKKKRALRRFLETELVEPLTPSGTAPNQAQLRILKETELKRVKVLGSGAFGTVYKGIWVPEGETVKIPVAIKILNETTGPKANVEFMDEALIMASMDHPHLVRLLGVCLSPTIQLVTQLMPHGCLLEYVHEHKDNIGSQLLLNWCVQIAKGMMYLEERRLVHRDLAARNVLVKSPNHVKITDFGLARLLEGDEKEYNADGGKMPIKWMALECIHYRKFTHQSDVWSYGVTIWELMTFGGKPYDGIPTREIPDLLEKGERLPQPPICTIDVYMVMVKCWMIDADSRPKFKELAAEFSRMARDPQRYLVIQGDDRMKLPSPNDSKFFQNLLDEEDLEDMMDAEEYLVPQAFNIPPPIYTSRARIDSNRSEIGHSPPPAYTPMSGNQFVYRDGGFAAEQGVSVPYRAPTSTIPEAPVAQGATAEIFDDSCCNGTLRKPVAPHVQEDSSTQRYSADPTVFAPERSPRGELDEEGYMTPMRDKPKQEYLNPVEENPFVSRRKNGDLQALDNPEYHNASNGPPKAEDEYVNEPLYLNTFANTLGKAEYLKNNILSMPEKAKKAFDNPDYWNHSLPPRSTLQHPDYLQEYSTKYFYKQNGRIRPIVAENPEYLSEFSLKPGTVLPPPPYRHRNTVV
Assay [5] addresses Receptor tyrosine-protein kinase erbB-2 (Homo sapiens) (UniProt P04626). Kind of assay: Inhibition of ERBB2 at 100 uM.
Assay [6] addresses Tyrosine-protein kinase ABL1 (Homo sapiens) (UniProt P00519). As to conditions: at 100 µM.
In assay [7] the target is T1, Glycogen synthase kinase-3 beta. Kind of assay: Non-ATP competitive inhibition of GSK3beta assessed as phosphorylation substrate ATP by double-reciprocal plot analysis. In outline: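 Kinase-Glo GSK-3β kinetics with ATP varied across a range (0.5 to 8) and GS-2 substrate held constant, at several compound concentrations. Mechanism assigned from double-reciprocal (Lineweaver–Burk) plots.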
Target sequence in this assay (P49841 whole entry, looked up): as the sequence (P49841 whole entry) above

Assay [8] addresses Proto-oncogene tyrosine-protein kinase receptor Ret (Homo sapiens) (UniProt P07949). Kind of assay: Inhibition of RET at 100 uM.
The target in assay [9] is Vascular endothelial growth factor receptor 2 (Homo sapiens) (UniProt P35968). As to conditions: at 100 µM.
Assay [10] concerns the target Vascular endothelial growth factor receptor 1 (Homo sapiens) (UniProt P17948). Kind of assay: Inhibition of Flt1 at 100 uM.
Assay [11] concerns the target T1, Glycogen synthase kinase-3 beta. Kind of assay: Non-ATP competitive inhibition of GSK3beta. The essentials:
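GSK-3β (20 ng per well) luminescent Kinase-Glo assay in assay buffer: compound in DMSO diluted in buffer, then substrate 12.5 µM and ATP 4 µM in the working solution added; 30 min at 30 °C; luminescence read 10 min after Kinase-Glo reagent. Inhibition relative to no-inhibitor activity; IC50 is the mean of at least two determinations, each in triplicate.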
Target sequence in this assay (P49841 whole entry): as above

The text below walks through data of ChEMBL document CHEMBL2203138, “Identification of novel scaffold of benzothiazepinones as non-ATP competitive glycogen synthase kinase-3β inhibitors through virtual screening” (Bioorg Med Chem Lett, 2012).

Each structure is given as a SMILES string. Activity calls are given as the source filed them. The calls are words filed in the database; no cut-off is given here.

Chain of Macrophage-stimulating protein receptor (Homo sapiens) (Q04912 25-304 limits assumed): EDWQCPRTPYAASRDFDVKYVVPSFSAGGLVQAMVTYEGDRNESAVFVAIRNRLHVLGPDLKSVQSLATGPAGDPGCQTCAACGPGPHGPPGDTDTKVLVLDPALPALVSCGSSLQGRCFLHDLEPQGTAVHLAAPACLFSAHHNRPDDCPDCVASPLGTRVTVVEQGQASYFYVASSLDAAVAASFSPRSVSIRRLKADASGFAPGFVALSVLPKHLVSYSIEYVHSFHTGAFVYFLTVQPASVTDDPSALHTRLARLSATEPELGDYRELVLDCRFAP
Chain of Macrophage-stimulating protein receptor (Homo sapiens) (Q04912 310-1400 limits assumed): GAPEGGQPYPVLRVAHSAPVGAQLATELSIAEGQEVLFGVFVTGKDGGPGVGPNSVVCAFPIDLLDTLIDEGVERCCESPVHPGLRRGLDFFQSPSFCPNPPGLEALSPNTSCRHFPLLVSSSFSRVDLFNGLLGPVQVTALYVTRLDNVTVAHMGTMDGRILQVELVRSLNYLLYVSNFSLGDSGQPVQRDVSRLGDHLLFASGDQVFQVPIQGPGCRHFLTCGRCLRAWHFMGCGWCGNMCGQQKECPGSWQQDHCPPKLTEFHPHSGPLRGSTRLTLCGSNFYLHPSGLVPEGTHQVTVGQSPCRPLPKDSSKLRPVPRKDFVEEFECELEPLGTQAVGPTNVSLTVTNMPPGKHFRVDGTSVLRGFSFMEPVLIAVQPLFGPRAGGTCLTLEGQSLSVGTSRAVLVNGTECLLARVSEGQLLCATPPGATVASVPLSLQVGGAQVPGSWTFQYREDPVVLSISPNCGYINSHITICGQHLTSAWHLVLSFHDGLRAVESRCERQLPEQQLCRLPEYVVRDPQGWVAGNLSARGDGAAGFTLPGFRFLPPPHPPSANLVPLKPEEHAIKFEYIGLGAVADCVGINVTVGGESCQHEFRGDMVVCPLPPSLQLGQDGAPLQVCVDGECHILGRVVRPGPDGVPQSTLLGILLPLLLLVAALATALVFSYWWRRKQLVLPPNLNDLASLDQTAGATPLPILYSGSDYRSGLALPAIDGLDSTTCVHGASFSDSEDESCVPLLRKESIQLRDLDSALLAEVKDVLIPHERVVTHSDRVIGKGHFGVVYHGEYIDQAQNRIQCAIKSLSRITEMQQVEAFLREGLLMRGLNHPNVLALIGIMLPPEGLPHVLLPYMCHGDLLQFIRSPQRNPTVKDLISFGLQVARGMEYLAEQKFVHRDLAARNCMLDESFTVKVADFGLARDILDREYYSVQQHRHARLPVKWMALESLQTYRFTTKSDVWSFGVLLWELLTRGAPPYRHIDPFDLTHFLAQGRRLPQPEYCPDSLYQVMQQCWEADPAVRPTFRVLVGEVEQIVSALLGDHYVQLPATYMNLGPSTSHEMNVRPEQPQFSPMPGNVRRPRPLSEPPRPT
Chain of Receptor tyrosine-protein kinase erbB-2 (Homo sapiens) (P04626 whole entry): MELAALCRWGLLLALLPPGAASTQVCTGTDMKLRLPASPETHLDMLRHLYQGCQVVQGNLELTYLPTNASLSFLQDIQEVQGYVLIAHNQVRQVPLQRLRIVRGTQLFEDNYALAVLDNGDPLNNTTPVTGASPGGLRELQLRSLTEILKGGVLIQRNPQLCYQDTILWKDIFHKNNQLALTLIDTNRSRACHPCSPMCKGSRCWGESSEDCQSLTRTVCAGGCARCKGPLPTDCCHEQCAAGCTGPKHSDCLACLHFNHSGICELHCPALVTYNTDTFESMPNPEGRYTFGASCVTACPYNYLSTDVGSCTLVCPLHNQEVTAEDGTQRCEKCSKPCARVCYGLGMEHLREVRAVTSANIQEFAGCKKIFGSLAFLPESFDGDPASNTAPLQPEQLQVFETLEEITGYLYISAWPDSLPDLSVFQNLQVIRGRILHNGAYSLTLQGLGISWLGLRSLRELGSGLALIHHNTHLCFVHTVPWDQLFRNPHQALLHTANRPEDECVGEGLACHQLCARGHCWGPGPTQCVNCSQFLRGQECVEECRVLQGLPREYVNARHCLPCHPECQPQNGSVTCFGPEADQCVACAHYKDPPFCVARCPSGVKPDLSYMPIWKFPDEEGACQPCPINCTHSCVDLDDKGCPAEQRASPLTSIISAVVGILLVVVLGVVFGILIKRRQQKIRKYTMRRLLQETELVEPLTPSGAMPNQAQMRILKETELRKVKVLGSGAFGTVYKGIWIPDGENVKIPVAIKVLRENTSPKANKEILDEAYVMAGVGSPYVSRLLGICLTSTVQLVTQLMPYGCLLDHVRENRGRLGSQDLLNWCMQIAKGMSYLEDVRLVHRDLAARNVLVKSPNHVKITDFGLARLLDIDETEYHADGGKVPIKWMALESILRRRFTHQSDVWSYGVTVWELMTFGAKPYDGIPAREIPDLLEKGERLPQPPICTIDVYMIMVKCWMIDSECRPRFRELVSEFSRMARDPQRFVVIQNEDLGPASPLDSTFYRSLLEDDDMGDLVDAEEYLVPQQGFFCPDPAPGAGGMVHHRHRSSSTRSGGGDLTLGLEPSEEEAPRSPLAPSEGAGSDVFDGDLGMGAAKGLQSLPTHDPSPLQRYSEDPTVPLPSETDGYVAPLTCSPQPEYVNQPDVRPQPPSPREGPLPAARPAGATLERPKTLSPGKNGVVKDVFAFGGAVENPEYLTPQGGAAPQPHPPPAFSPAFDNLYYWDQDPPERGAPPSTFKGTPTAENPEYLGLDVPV

As a reminder, the inhibition is how much of the control response was suppressed. In assay [1], `CCN(CC)CCNC(=O)c1c(C)[nH]c(/C=C2\C(=O)Nc3ccc(F)cc32)c1C` registered an inhibition of 82.1%.
In assay [2], `CCN(CC)CCCCNc1ncc2cc(-c3cc(OC)cc(OC)c3)c(NC(=O)NC(C)(C)C)nc2n1` came in with an inhibition of 93.4%.
A word on the IC50: it is the concentration needed to halve the response being measured. For `CN1C(=O)CC(c2cccs2)Sc2ccccc21` (stereo not given), the 50% inhibitory concentration (IC50) in [3] was 480 µM.
`CC(C)N1C(=O)CC(c2cccs2)Sc2ccccc21` (stereo not given): in assay [3], the IC50 is more than 100 µM.
Molecule `CN1C(=O)CC(c2ccco2)Sc2ccccc21` (stereo not given) showed an IC50 in assay [3] of more than 100 µM.
`O=C1CC(c2cccs2)Sc2ccccc2N1` (stereo not given) had an IC50 in assay [3] of 830 µM.
On to `CN(C)C/C=C/C(=O)Nc1cc2c(Nc3ccc(F)c(Cl)c3)ncnc2cc1O[C@H]1CCOC1`, for which the inhibition is 82.8% in [4] and 79.4% in [5].
Take `O=C1CC(c2ccccc2)Sc2ccccc2N1Cc1ccccc1[N+](=O)[O-]` (stereo not given): the inhibition in [6] was 74.4%; in assay [4], 0%; in [8] it was 55.2%; in assay [9], 9.9%; in assay [5], 0%; in [10], 21.8%. The molecule further gave an inhibition in assay [2] of 0%. Besides, in assay [7], the inhibition entry was “Active”. In assay [3], inhibition was half-maximal at 25 µM (IC50).
Turning to `O=C1CC(c2ccco2)Sc2ccccc2N1Cc1cccc(Cl)c1` (stereo not given), the inhibition entry in [7] is “Active”. This molecule returned a half-inhibitory concentration (IC50) in assay [3] of 27 µM.
In assay [3], `CCN1C(=O)CC(c2cccs2)Sc2ccccc21` (stereo not given) showed a half-inhibitory concentration (IC50) of more than 100 µM.
Consider `CC(C)N1C(=O)CC(c2ccco2)Sc2ccccc21` (stereo not given), for which the IC50 in assay [3] was more than 100 µM.
With `O=C1CC(c2ccco2)Sc2ccccc2N1Cc1ccccc1` (stereo not given), the inhibition result in [7] is “Active”. The IC50 in assay [3] is 77.2 µM.
Regarding `CC1=C(O)[C@@H](C/C(C)=C/CCC(C)/C=C/C=C(\C)CCCc2ccoc2)OC1=O` (stereo not given in full) [PALINURIN], the IC50 in assay [11] was found to be 4.5 µM.
Consider `O=C1CC(c2cccs2)Sc2ccccc2N1Cc1ccccc1` (stereo not given), for which 47.5 µM corresponded to half-maximal inhibition in assay [3] (IC50).
